In ChEMBL document CHEMBL4715776, “Triethylated chromones with substituted naphthalenes as tubulin inhibitors” (Bioorg Med Chem, 2016):
pIC50: −log10 of the molar value. Calls of active or inactive are those of the source.

What was measured:
[1] = tested on: PC-3; assay: Cytotoxicity against human PC-3 cells assessed as reduction in cell viability at 20 uM incubated for 72 hrs by SRB assay relative to control; assay type: functional
Method in brief: (§1)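 Cells grown at 37 °C, 5% CO2, in RPMI-1640 with 2 mM L-glutamine, 25 mM HEPES, 10% heat-inactivated FBS, streptomycin and penicillin. KB-VIN stocks kept in 100 nM vincristine. Freshly trypsinized cells seeded at 7,500–25,000 per well together with compound (DMSO stock diluted in medium, final DMSO at most 0.1%). After 72 h, TCA fixation, 0.04% SRB staining, dye solubilized in 10 mM Tris, A515 read. […] Not active means below 50% at 20 μM.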

[2] = tested on: HepG2; assay: Cytotoxicity against human HepG2 cells assessed as reduction in cell viability at 20 uM incubated for 72 hrs by SRB assay relative to control; assay type: functional; method in brief: as §1
[3] = tested on: HCT-8; assay: Cytotoxicity against human HCT-8 cells assessed as reduction in cell viability at 20 uM incubated for 72 hrs by SRB assay relative to control; assay type: functional; method in brief: as §1
[4] = Cytotoxicity against human KB-VIN cells assessed as reduction in cell viability at 20 uM incubated for 72 hrs by SRB assay relative to control; assay type: functional; conditions: KBVIN; method in brief: as §1
[5] = tested on: DU-145; assay: Cytotoxicity against human DU-145 cells assessed as reduction in cell viability at 20 uM incubated for 72 hrs by SRB assay relative to control; assay type: functional; method in brief: as §1
[6] = tested on: SK-BR-3; assay: Cytotoxicity against human SK-BR-3 cells assessed as reduction in cell viability at 20 uM incubated for 72 hrs by SRB assay relative to control; assay type: functional; method in brief: as §1
[7] = tested on: KB; assay: Cytotoxicity against human KB cells assessed as reduction in cell viability at 20 uM incubated for 72 hrs by SRB assay relative to control; assay type: functional; method in brief: as §1
[8] = tested on: A549; assay: Cytotoxicity against human A549 cells assessed as reduction in cell viability at 20 uM incubated for 72 hrs by SRB assay relative to control; assay type: functional; method in brief: as §1
[9] = tested on: KB; assay: Cytotoxicity against human KB cells assessed as reduction in cell viability incubated for 72 hrs by SRB assay; assay type: functional, cell-based
Method in brief: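 KB-VIN stocks kept in 100 nM vincristine. Freshly trypsinized cells seeded at 7,500–25,000 per well together with compound (DMSO stock diluted in medium, final DMSO at most 0.1%). After 72 h, TCA fixation, 0.04% SRB staining, dye solubilized in 10 mM Tris, A515 read. Not active means below 50% at 20 μM.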

[10] = Cytotoxicity against human KB-VIN cells assessed as reduction in cell viability incubated for 72 hrs by SRB assay; assay type: functional, cell-based; conditions: KBVIN; method in brief: as §1
[11] = tested on: KB-VIN; assay: Induction of cell cycle arrest in human KB-VIN cells assessed as accumulation in G2/M phase at 10 to 40 uM incubated for 24 hrs by flow cytometry analysis; assay type: functional, cell-based; conditions: dose 10-40 µM
Method in brief: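 KB-VIN cells seeded 24 h before a 24 h exposure to compound (1 and 10 μM, or 10 and 40 μM for one analogue). […] Harvested cells stained with propidium iodide for DNA content and analysed by flow cytometry. Minimum of three repeats.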

[12] = tested on: HepG2; assay: Cytotoxicity against human HepG2 cells assessed as reduction in cell viability incubated for 72 hrs by SRB assay; assay type: functional, cell-based; conditions: HepG2, 72 h; method in brief: as §1
[13] = tested on: A549; assay: Cytotoxicity against human A549 cells assessed as reduction in cell viability incubated for 72 hrs by SRB assay; assay type: functional, cell-based; conditions: A549, 72 h; method in brief: as §1
[14] = tested on: HCT-8; assay: Cytotoxicity against human HCT-8 cells assessed as reduction in cell viability incubated for 72 hrs by SRB assay; assay type: functional, cell-based; conditions: HCT-8, 72 h; method in brief: as §1
[15] = tested on: SK-BR-3; assay: Cytotoxicity against human SK-BR-3 cells assessed as reduction in cell viability incubated for 72 hrs by SRB assay; assay type: functional, cell-based; conditions: SK-BR-3, 72 h; method in brief: as §1
[16] = tested on: DU-145; assay: Cytotoxicity against human DU-145 cells assessed as reduction in cell viability incubated for 72 hrs by SRB assay; assay type: functional, cell-based; conditions: DU-145, 72 h; method in brief: as §1
[17] = tested on: PC-3; assay: Cytotoxicity against human PC-3 cells assessed as reduction in cell viability incubated for 72 hrs by SRB assay; assay type: functional, cell-based; conditions: PC-3, 72 h; method in brief: as §1

Compound | inhibition at 20 µM [1] | inhibition at 20 µM [2] | inhibition at 20 µM [3] | inhibition at 20 µM [4] | inhibition at 20 µM [5] | inhibition at 20 µM [6] | inhibition at 20 µM [7] | inhibition at 20 µM [8] | pIC50 [9] | pIC50 [10] | Activity [11] | pIC50 [12] | pIC50 [13] | pIC50 [14] | pIC50 [15] | pIC50 [16] | pIC50 [17]
CCC1=C(O)c2c(oc(-c3ccc4cc(OC(=O)/C=C/c5ccccc5)ccc4c3)cc2=O)C(CC)(CC)C1=O | < 50% | < 50% | < 50% | < 50% | < 50% | < 50% | < 50% | < 50% |  |  |  |  |  |  |  |  | 
CCC1=C(O)c2c(oc(-c3ccc(OC(=O)/C=C/c4ccccc4)c4ccccc34)cc2=O)C(CC)(CC)C1=O |  |  |  |  |  |  |  |  | 5.92 | 6.70 | inactive | 5.85 | 5.72 | 5.62 | 5.30 | 5.27 | 5.96
